Source: ChEMBL document CHEMBL1139427, “Inhibition of IkappaB kinase-beta and anticancer activities of novel chalcone adamantyl arotinoids” (J Med Chem, 2008)
The source made the active and inactive calls. The calls are words filed in the database; no cut-off is given here.

Key:
[1] = molecular target: T1, Retinoic acid receptor gamma (Homo sapiens) (UniProt P13631); test: Antagonist activity at human RARgamma expressed in african green monkey CV1 cells assessed as all-trans-retinoic acid-stimulated Gal4 transactivation activity by luciferase reporter gene assay; type: functional, cell-based; parameters: scale not given: the % may be the effect or the level left; details: CV-1
T1 sequence (whole entry): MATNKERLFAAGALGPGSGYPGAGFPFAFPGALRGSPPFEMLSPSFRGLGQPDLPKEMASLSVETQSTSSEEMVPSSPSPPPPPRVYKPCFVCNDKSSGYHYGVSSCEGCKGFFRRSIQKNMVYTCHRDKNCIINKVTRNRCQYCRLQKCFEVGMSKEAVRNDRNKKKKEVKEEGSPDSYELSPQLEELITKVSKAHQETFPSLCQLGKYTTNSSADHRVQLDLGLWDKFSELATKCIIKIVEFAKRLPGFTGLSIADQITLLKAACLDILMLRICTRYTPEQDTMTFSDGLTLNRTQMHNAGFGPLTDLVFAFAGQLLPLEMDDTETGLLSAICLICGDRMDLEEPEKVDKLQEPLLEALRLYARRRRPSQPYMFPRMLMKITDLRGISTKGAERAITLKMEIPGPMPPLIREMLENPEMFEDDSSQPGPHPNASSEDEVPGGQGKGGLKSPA
Method in brief: (§1)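 Same Gal4-RAR LBD/UAS-luciferase CV-1 transfection, 5% charcoal-treated FBS medium. Cells stimulated with 0.2 µM ATRA alone or with 2 µM compound (10-fold molar excess). Readout after 6 h (RARα, RARβ) or 20 h (RARγ). Luciferase normalized to β-galactosidase, as % of ATRA maximum; mean ± SD, ≥2 experiments in triplicate.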

[2] = molecular target: T1, Retinoic acid receptor gamma (Homo sapiens); test: Activity at human RARgamma expressed in african green monkey CV1 cells assessed as enhanced Gal4 transactivation activity by luciferase reporter gene assay; type: cell-based; details: CV-1
Method in brief: (§2)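 Gal4 DBD fused to human RAR LBD (α 156-462, β 149-448, γ 158-454), cotransfected into CV-1 cells (20 000/well) with UAS-luciferase and β-galactosidase vectors. 16 h later, medium with 5% charcoal-treated FBS; compound at 2 µM alone, ATRA 1 µM reference. Read after 6 h (RARα, RARβ) or 20 h (RARγ). Normalized luciferase as % of ATRA maximum; mean ± SD, ≥2 experiments in triplicate.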

MDA-MB-468 [3] = test: Antiproliferative activity against estrogen-independent human MDA-MB-468 cells after 48 hrs by MTT assay; type: functional, cell-based; details: MDA-MB-468, 48 h
Method in brief: (§3)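 MTT viability assay. PC-3, T-47D and MDA-MB-468 seeded at 5000/well the day before, switched to 0.5% FBS medium at treatment. Jurkat seeded at 10 000/well (10⁵ cells/mL) in RPMI with 0.5% FBS. Compound 0.125-8 µM from DMSO stocks; DMSO ≤0.1% as control. Jurkat 24 h, others 48 h. MTT 4 h at 37 °C, SDS/HCl solubilization, A595. IC50 from two experiments in triplicate.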

[4] = molecular target: T2, Retinoic acid receptor beta (Homo sapiens) (UniProt P10826); test: Antagonist activity at human RARbeta expressed in african green monkey CV1 cells assessed as all-trans-retinoic acid-stimulated Gal4 transactivation activity by luciferase reporter gene assay; type: functional, cell-based; parameters: scale not given: the % may be the effect or the level left; details: CV-1; method in brief: as §1
T2 sequence (whole entry): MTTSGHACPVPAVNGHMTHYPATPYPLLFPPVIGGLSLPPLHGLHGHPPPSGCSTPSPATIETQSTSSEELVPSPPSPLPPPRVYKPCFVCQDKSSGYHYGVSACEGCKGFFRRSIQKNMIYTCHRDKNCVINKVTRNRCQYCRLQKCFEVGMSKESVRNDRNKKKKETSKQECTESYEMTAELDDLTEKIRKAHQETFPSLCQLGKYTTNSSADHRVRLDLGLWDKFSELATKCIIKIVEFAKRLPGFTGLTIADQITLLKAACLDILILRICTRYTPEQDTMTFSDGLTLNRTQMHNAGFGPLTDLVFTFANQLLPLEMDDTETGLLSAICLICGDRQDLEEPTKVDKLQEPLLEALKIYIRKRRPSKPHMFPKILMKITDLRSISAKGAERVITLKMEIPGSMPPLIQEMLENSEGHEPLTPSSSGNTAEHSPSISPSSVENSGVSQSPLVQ

[5] = molecular target: T2, Retinoic acid receptor beta (Homo sapiens); test: Activity at human RARbeta expressed in african green monkey CV1 cells assessed as enhanced Gal4 transactivation activity by luciferase reporter gene assay; type: cell-based; details: CV-1; method in brief: as §2
[6] = molecular target: T3, Retinoic acid receptor alpha (Homo sapiens) (UniProt P10276); test: Antagonist activity at human RARalpha expressed in african green monkey CV1 cells assessed as all-trans-retinoic acid-stimulated Gal4 transactivation activity by luciferase reporter gene assay; type: functional, cell-based; details: CV-1; method in brief: as §1
T3 sequence (whole entry): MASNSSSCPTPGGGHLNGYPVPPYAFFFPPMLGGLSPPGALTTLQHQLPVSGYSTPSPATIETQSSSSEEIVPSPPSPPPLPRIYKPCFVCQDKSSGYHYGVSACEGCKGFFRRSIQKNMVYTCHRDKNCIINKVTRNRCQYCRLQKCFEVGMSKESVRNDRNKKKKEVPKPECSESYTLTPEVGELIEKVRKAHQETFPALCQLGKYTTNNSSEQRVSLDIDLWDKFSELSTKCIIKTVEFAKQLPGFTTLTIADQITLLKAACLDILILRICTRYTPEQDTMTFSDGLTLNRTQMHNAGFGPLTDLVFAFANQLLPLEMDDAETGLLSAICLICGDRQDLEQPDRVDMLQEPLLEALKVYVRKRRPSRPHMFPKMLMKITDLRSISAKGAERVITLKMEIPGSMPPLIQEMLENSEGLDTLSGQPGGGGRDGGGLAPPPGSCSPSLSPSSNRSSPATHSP

MDA-MB-468 [7] = test: Antiproliferative activity against estrogen-independent human MDA-MB-468 cells by MTT assay; type: functional, cell-based; details: TDE = time-dependent effect
Method in brief: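 MDA-MB-468 cells exposed to 2 µM compound in 0.5% FBS medium for 24, 48 or 72 h. Proliferation by MTT (A595) relative to DMSO control. Experiment repeated twice with triplicate time points; one representative experiment reported.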

[8] = system: Retinoid X receptor RXR-alpha (Mus musculus); test: Inhibition of LGD-1069-mediated mouse RXRalpha activation expressed in african green monkey CV1 cells; details: CV-1
T47D = test: Antiproliferative activity against estrogen-dependent human T47D cells after 48 hrs by MTT assay; type: functional, cell-based; method in brief: as §3
PC-3 = test: Antiproliferative activity against human PC3 cells after 48 hrs by MTT assay; type: functional, cell-based; details: PC-3, 48 h; method in brief: as §3
Jurkat [9] = test: Induction of apoptosis in human Jurkat cells assessed as enhanced DEVDase activity after 4 hrs by fluorescence enzymatic assay; type: functional, cell-based
Method in brief: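 Jurkat cells (40 000/well, 10⁶ cells/mL) in RPMI with 0.5% FBS, treated 4 h (2 or 4 µM). Lysed in PIPES/NP-40 buffer 30 min at 4 °C, then diluted into HEPES/CHAPS caspase buffer with 100 µM Ac-DEVD-AFC. AFC release read every 2 min over 30 min at 37 °C (ex 390/em 510 nm). Two experiments in triplicate, mean ± SD.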

[10] = system: Retinoid X receptor RXR-alpha (Mus musculus); test: Activation of mouse RXRalpha expressed in african green monkey CV1 cells assessed as luciferase activity; details: CV-1
[11] = molecular target: T3, Retinoic acid receptor alpha (Homo sapiens); test: Activity at human RARalpha expressed in african green monkey CV1 cells assessed as enhanced Gal4 transactivation activity by luciferase reporter gene assay; type: cell-based; details: CV-1; method in brief: as §2
[12] = system: Retinoid X receptor RXR-alpha (Mus musculus); test: Inhibition of 9-cis-retinoic acid-mediated mouse RXRalpha activation expressed in african green monkey CV1 cells; details: CV-1
MDA-MB-468 [13] = test: Antiproliferative activity against estrogen-independent human MDA-MB-468 cells at 2 uM after 72 hrs by MTT assay
Jurkat [14] = test: Antiproliferative activity against retinoid related molecule-sensitive human Jurkat cells after 24 hrs by MTT assay; type: functional, cell-based; method in brief: as §3
[15] = molecular target: T4, Inhibitor of nuclear factor kappa-B kinase subunit beta (Homo sapiens) (UniProt O14920); test: Inhibition of purified recombinant histidine-HA-tagged IKK-beta expressed in SF9 cells at 20 uM
T4 sequence (whole entry): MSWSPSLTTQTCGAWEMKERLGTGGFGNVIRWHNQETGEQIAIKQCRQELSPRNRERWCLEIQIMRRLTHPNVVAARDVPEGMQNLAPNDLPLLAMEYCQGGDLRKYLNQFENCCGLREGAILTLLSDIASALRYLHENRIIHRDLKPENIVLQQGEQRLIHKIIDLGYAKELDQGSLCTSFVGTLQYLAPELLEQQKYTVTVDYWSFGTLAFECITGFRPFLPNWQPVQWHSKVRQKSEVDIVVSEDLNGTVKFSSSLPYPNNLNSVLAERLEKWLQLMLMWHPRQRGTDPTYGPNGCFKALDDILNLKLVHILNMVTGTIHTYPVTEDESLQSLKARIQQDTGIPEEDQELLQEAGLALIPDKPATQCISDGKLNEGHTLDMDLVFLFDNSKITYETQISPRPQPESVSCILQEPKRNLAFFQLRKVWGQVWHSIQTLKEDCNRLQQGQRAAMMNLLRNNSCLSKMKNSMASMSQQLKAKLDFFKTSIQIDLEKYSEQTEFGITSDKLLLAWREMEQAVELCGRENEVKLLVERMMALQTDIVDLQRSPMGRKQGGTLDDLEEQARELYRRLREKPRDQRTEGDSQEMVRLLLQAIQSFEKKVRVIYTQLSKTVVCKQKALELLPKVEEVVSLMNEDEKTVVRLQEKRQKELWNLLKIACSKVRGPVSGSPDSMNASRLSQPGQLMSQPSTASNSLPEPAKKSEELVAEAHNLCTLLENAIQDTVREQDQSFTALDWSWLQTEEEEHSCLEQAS
Method in brief: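 (His)6-HA-IKKβ expressed in baculovirus-infected Sf9 cells and Ni-resin purified. 100 ng enzyme in MOPS pH 7.0 buffer with 5 µg GST-IκBα, 10 mM MgCl₂, 6.25 µM ATP (Km level) plus ³²P-γ-ATP. Compound (20 µM) preincubated with enzyme/substrate before ATP/Mg addition. 30 min at 30 °C, stopped with phosphoric acid, filter-bound radioactivity counted. No-enzyme background subtracted; activity as ratio to control. Two to four experiments in triplicate.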

[16] = molecular target: T5, Inhibitor of nuclear factor kappa-B kinase subunit beta (Homo sapiens, UniProt O14920); test: Inhibition of purified recombinant histidine-HA-tagged IKK-beta expressed in SF9 cells
T5 sequence (O14920 whole entry): T4 sequence (whole entry)

Activity [1]	Activity [2]	IC50 (MDA-MB-468 [3])	Activity [4]	Activity [5]	Activity [6]	Activity [8]	IC50 (T47D)	IC50 (PC-3)	Activity [10]	Activity [11]	Activity [12]	IC50 (Jurkat [14])	inhibition [15]	IC50 [16]	Activity [15]	SMILES	Activity (MDA-MB-468 [7])	Activity (Jurkat [9])	Activity (MDA-MB-468 [13])
Active	inactive	6.08 µM	Active	inactive	Active	inactive	8 µM	2510 nM	inactive	inactive	inactive	1890 nM				COCCOCOc1cc(O)c(C(=O)/C=C/c2ccc(C(=O)O)cc2)cc1C12CC3CC(CC(C3)C1)C2	tde	Active	40%
Active			Active		Active											CC1(C)CC=C(C#Cc2ccccc2)c2cc(/C=C/c3ccc(C(=O)O)cc3)ccc21			
30%	inactive	2.11 µM	30%	inactive	Active	inactive	3.27 µM	1480 nM	inactive	inactive	inactive	1200 nM	65%	7 µM		COCCOCOc1ccc(C(=O)/C=C/c2ccc(C(=O)O)cc2)cc1C12CC3CC(CC(C3)C1)C2	tde	Active	
															Active	Cc1ccc2nc(NCCN)c3ncc(C)n3c2c1			
